These results are taken from ChEMBL document CHEMBL1275598, “In vitro activity of ceftaroline against community-associated methicillin-resistant, vancomycin-intermediate, vancomycin-resistant, and daptomycin-nonsusceptible Staphylococcus aureus isolates” (2010).

Experiment [1] concerns Staphylococcus aureus. Kind of experiment: Antimicrobial activity against vancomycin resistant Staphylococcus aureus VRS-1 expressing SCCmec type 2 element by microdilution method in presence of 50 mg/L calcium. Format: functional. The method in brief:
(§1)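 Broth microdilution per CLSI in cation-adjusted Mueller-Hinton broth supplemented with calcium to 50 mg/liter final. Antibiotic powders were reconstituted per CLSI. The MIC was read visually as the lowest drug concentration with no visible growth. S. aureus ATCC 29213 and E. faecalis ATCC 29212 served as control strains.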
For orientation: Dilution methods test growth across graded concentrations, often in twofold steps.

The subject of experiment [2] is Staphylococcus aureus. Briefly: Antimicrobial activity against vancomycin resistant Staphylococcus aureus VRS-5 expressing SCCmec type 2 element by microdilution method in presence of 50 mg/L calcium.
The test system of experiment [3] is Staphylococcus aureus. Briefly: Antimicrobial activity against vancomycin resistant Staphylococcus aureus VRS-7 expressing SCCmec element by microdilution method in presence of 50 mg/L calcium. Format: functional. The method in brief:
as §1

Experiment [4] has as its system Staphylococcus aureus. Kind of experiment: Antimicrobial activity against vancomycin resistant Staphylococcus aureus VRS-8 expressing SCCmec element by microdilution method in presence of 50 mg/L calcium.
For experiment [5], the system named is Staphylococcus aureus. Kind of experiment: Bactericidal activity against vancomycin-intermediate Staphylococcus aureus assessed as antibiotic concentration that reduced the number of viable cells by =>99.9% by colony count method in presence of 50 mg/L calcium. Format: functional. Put shortly: (§2)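 MBC per CLSI following microdilution in cation-adjusted Mueller-Hinton broth with calcium added to 50 mg/liter final. Defined as the concentration giving ≥99.9% reduction in viable cells, judged from colony counts of the growth control well against Pearson rejection-value tables.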

The test system of experiment [6] is Staphylococcus aureus. Briefly: Antimicrobial activity against daptomycin-nonsusceptible Staphylococcus aureus assessed as susceptible isolates by microdilution method in presence of 50 mg/L calcium. Format: functional. Put shortly:
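Broth microdilution MIC per CLSI in cation-adjusted Mueller-Hinton broth, with calcium added to a final 50 mg/liter for daptomycin testing. MIC is the lowest drug concentration with no visible growth, read by eye. Percent susceptible was assigned from CLSI breakpoints. S. aureus ATCC 29213 and E. faecalis ATCC 29212 served as control strains.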

For experiment [7], the system named is Staphylococcus aureus. Kind of experiment: Bactericidal activity against daptomycin-nonsusceptible Staphylococcus aureus assessed as antibiotic concentration that reduced the number of viable cells by =>99.9% by colony count method in presence of 50 mg/L calcium. Format: functional. Put shortly:
as §2

Experiment [8] has as its system Staphylococcus aureus. Kind of experiment: Antimicrobial activity against vancomycin intermediate Staphylococcus aureus NRS-3 expressing SCCmec type 2 element by microdilution method in presence of 50 mg/L calcium. Format: functional. The method in brief:
(§3)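 Daptomycin MIC by CLSI broth microdilution in cation-adjusted Mueller-Hinton broth, supplemented with calcium to a final 50 mg/liter. Read visually as the lowest concentration with no visible growth. ATCC 29213 and E. faecalis ATCC 29212 served as controls. CA-MRSA and DNSSA isolates came from patients at the study hospital; VISA isolates came from NARSA.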

The test system of experiment [9] is Staphylococcus aureus. Kind of experiment: Antimicrobial activity against vancomycin intermediate Staphylococcus aureus NRS-23 expressing SCCmec type 2 element by microdilution method in presence of 50 mg/L calcium. Format: functional. The method in brief: as §3
The subject of experiment [10] is Staphylococcus aureus. Kind of experiment: Antimicrobial activity against vancomycin intermediate Staphylococcus aureus NRS-73 expressing SCCmec type 4d element by microdilution method in presence of 50 mg/L calcium. Format: functional. The method in brief:
as §3

The test system of experiment [11] is Staphylococcus aureus. Briefly: Antimicrobial activity against vancomycin intermediate Staphylococcus aureus NRS-403 expressing SCCmec type 2 element by microdilution method in presence of 50 mg/L calcium. Format: functional. Put shortly:
as §3

The subject of experiment [12] is Staphylococcus aureus. Kind of experiment: Antimicrobial activity against vancomycin intermediate Staphylococcus aureus NRS-404 expressing SCCmec type 2 element by microdilution method in presence of 50 mg/L calcium. Format: functional. The method in brief:
as §3

What is called MIC is the lowest concentration that inhibits growth of the organism. As a reminder, the MBC is the smallest concentration meeting the test's criterion for killing. For the compound `CCCCCCCCCC(=O)N[C@@H](Cc1c[nH]c2ccccc12)C(=O)N[C@H](CC(N)=O)C(=O)N[C@@H](CC(=O)O)C(=O)N[C@@H]1C(=O)NCC(=O)N[C@@H](CCCN)C(=O)N[C@@H](CC(=O)O)C(=O)N[C@H](C)C(=O)N[C@@H](CC(=O)O)C(=O)NCC(=O)N[C@H](CO)C(=O)N[C@@H]([C@H](C)CC(=O)O)C(=O)N[C@@H](CC(=O)c2ccccc2N)C(=O)O[C@@H]1C`, the MIC was 1 µg/mL in the experiment with Staphylococcus aureus [1]; 0.5 µg/mL in the experiment on Staphylococcus aureus [2]; 1 µg/mL in the experiment with Staphylococcus aureus [3]; 0.5 µg/mL in the experiment on Staphylococcus aureus [4]; 4 µg/mL in the experiment with Staphylococcus aureus [8]; 2 µg/mL in the experiment on Staphylococcus aureus [9]. The MIC in the experiment with Staphylococcus aureus [10], with Staphylococcus aureus [11] and with Staphylococcus aureus [12] was 2 µg/mL throughout. Further, the figures for the MBC50 in the experiment with Staphylococcus aureus [5] and in the experiment with Staphylococcus aureus [7] were 2 µg/mL and 8 µg/mL, respectively. For the same compound, the MBC90 with Staphylococcus aureus [5] is 4 µg/mL. Besides, the MBC in the experiment with Staphylococcus aureus [5] (Staphylococcus aureus) was 0.5 µg/mL; with Staphylococcus aureus [7], 4 µg/mL; in the experiment with Staphylococcus aureus [7] (Staphylococcus aureus, read-out: MBC), 5.94 µg/mL. Further, the Activity with Staphylococcus aureus [6] came to 0%.
